Test results from ChEMBL document CHEMBL1154887, “Pycnanthulignenes A-D, antimicrobial cyclolignene derivatives from the roots of Pycnanthus angolensis” (2010).
In brackets after ≈: the same amount, converted by molar mass.

Legend:
[1] = test system: Escherichia coli; assay: Antibacterial activity against beta lactamase positive Escherichia coli LMP 701 after 24 hrs by microbroth dilution method; type: functional
Procedure, shortened: (§1)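 Minimal microbicidal concentration taken after the microbroth dilution MIC assay. MMC is the lowest concentration giving no growth after subculture.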

[2] = test system: Shigella dysenteriae; assay: Antibacterial activity against beta lactamase positive Shigella dysenteriae LMP 606 after 30 mins by microbroth dilution method; type: functional
Procedure, shortened: (§2)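 Microbroth dilution MIC, done in three independent repeats. After incubation, 0.2 mg/mL p-iodonitrotetrazolium chloride was added and plates were held at 37 °C for 30 min. Viable cells reduce the yellow dye to pink.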

[3] = test system: Staphylococcus aureus; assay: Antibacterial activity against methicillin-resistant Staphylococcus aureus LMP 805 after 24 hrs by microbroth dilution method; type: functional
Procedure, shortened: (§3)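 For MMC, wells with no colour change after the INT step of the microbroth dilution assay were subcultured onto MHA agar and incubated at 37 °C for 24 h. MMC is the lowest concentration giving no growth after subculture. The assay was repeated three times.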

[4] = test system: Escherichia coli; assay: Antibacterial activity against beta lactamase positive Escherichia coli LMP 701 after 30 mins by microbroth dilution method; type: functional
Procedure, shortened: (§4)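 Microbroth dilution, run three times. After incubation, 0.2 mg/mL p-iodonitrotetrazolium chloride was added and plates were held 30 min at 37 °C. Viable cells reduce the yellow dye to pink. MIC is the lowest concentration that prevented the colour change and gave complete growth inhibition.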

[5] = test system: Pseudomonas aeruginosa; assay: Antibacterial activity against beta carbenicillin resistant Pseudomonas aeruginosa LMP 804 after 30 mins by microbroth dilution method; type: functional; procedure, shortened: as §2
[6] = test system: Staphylococcus aureus; assay: Antibacterial activity against methicillin-resistant Staphylococcus aureus LMP 805 after 30 mins by microbroth dilution method; type: functional; procedure, shortened: as §2
[7] = test system: Candida albicans; assay: Antifungal activity against Candida albicans LMP 709U […] by microbroth dilution method; type: functional; procedure, shortened: as §4
[8] = test system: Klebsiella pneumoniae; assay: Antibacterial activity against beta ampicillin resistant Klebsiella pneumoniae LMP 803 after 30 mins by microbroth dilution method; type: functional; procedure, shortened: as §2
[9] = test system: Candida albicans; assay: Antifungal activity against Candida albicans LMP 709U after 24 hrs by microbroth dilution method; type: functional; procedure, shortened: as §1
[10] = test system: Shigella dysenteriae; assay: Antibacterial activity against beta lactamase positive Shigella dysenteriae LMP 606 after 24 hrs by microbroth dilution method; type: functional; procedure, shortened: as §3
[11] = test system: Microsporum audouinii; assay: Antifungal activity against Microsporum audouinii LMP 725D after 24 hrs by microbroth dilution method; type: functional; procedure, shortened: as §1
[12] = test system: Pseudomonas aeruginosa; assay: Antibacterial activity against beta carbenicillin resistant Pseudomonas aeruginosa LMP 804 after 24 hrs by microbroth dilution method; type: functional; procedure, shortened: as §3
[13] = test system: Salmonella enterica; assay: Antibacterial activity against chloramphenicol-resistant Salmonella typhi LMP 706 after 30 mins by microbroth dilution method; type: functional, Salmonella enterica subsp. enterica serovar Typhi; procedure, shortened: as §2
[14] = test system: Microsporum audouinii; assay: Antifungal activity against Microsporum audouinii LMP 725D after 30 mins by microbroth dilution method; type: functional; procedure, shortened: as §4
[15] = test system: Klebsiella pneumoniae; assay: Antibacterial activity against beta ampicillin resistant Klebsiella pneumoniae LMP 803 after 24 hrs by microbroth dilution method; type: functional; procedure, shortened: as §3
[16] = test system: Citrobacter freundii; assay: Antibacterial activity against chloramphenicol-resistant Citrobacter freundii LMP 802 after 30 mins by microbroth dilution method; type: functional; procedure, shortened: as §2
[17] = test system: Salmonella enterica; assay: Antibacterial activity against chloramphenicol-resistant Salmonella typhi LMP 706 after 24 hrs by microbroth dilution method; type: functional, Salmonella enterica subsp. enterica serovar Typhi; procedure, shortened: as §3
[18] = test system: Citrobacter freundii; assay: Antibacterial activity against chloramphenicol-resistant Citrobacter freundii LMP 802 after 24 hrs by microbroth dilution method; type: functional; procedure, shortened: as §3
[19] = Salmonella enterica subsp. enterica serovar Typhi

Molecule	MMC [1] [µg/mL]	MIC ([2]; LMP 606, 0.5 h) [µg/mL]	MMC [3] [µg/mL]	MIC ([4]; LMP 701, 0.5 h) [µg/mL]	MIC ([5]; LMP 804, 0.5 h) [µg/mL]	MIC ([6]; LMP 805, 0.5 h) [µg/mL]	MIC [7] [µg/mL]	MIC ([8]; LMP 803, 0.5 h) [µg/mL]	MMC [9] [µg/mL]	MMC [10] [µg/mL]	MMC [11] [µg/mL]	MMC [12] [µg/mL]	MIC ([13]; LMP 706, 0.5 h) [µg/mL]	MIC ([14]; 0.5 h) [µg/mL]	MMC [15] [µg/mL]	MIC ([16]; LMP 802, 0.5 h) [µg/mL]	MMC [18] [µg/mL]	other results
COc1cc2c(cc1OC)[C@H](c1ccc(O)cc1)[C@@H](C)C(C)=C2 [PYCNANTHULIGNENE A]	39.1	39.1 (≈ 126 µM)	19.53	19.5 (≈ 62.8 µM)	78.1 (≈ 252 µM)	9.76 (≈ 31.4 µM)	19.5 (≈ 62.9 µM)	78.1 (≈ 252 µM)	39.06	78.1	78.12	>78.12	19.5 (≈ 62.9 µM)	39.1 (≈ 126 µM)	>78.12	39.1 (≈ 126 µM)		
COc1ccc(-c2c(C)c(C)cc3cc4c(cc23)OCO4)cc1 [PYCNANTHULIGNENE C]	78.1	39.1 (≈ 128 µM)	39.1	19.5 (≈ 63.7 µM)	> 78.1	19.5 (≈ 63.7 µM)	19.5 (≈ 63.7 µM)	78.1 (≈ 255 µM)	39.06	>78.1	78.1	>78.12	39.1 (≈ 127 µM)	39.1 (≈ 127 µM)	>78.1	39.1 (≈ 127 µM)	78.12	MMC [17]: 78.12 µg/mL
GENTAMICIN																		MIC [2]: 4.88 µg/mL; MIC [4]: 4.88 µg/mL; MIC [5]: > 9.76 µg/mL; MIC [6]: 4.88 µg/mL; MIC [8]: 19.5 µg/mL; MIC [13, 19]: 9.76 µg/mL; MIC [14]: 4.88 µg/mL; MIC [16]: 4.88 µg/mL
NYSTATIN	9.8								9.8	9.8	9.8	19.5			19.5		9.8	MMC [17, 19]: 19.5 µg/mL
